# Most compounds without a hit are left out; they make up all but 3.5% or so of the library.
# MrgX1 ag – agonists of human MrgX1 receptor; Q96LB2; MrgX1-HEK293 cells, Fluo-4 calcium fluorescence, agonist mode; active compounds read high; 310,000 tested, 0.44% active; B-score at 10 µM;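 active means calcium response B-score plate-corrected fluorescence ratio at least 3 library SD, with starting fluorescence B-score inside 5 SD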
# Target sequence (Q96LB2 whole entry, looked up): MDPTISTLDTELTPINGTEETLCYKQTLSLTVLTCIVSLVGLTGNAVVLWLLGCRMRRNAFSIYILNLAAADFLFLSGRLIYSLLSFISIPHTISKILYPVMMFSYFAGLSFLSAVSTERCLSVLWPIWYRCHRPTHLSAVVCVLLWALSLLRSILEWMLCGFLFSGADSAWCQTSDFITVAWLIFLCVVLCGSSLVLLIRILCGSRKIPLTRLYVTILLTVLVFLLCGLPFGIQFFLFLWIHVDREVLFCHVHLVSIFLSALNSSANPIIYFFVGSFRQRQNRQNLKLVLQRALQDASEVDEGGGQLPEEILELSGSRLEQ
#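 Assay system: stable human MrgX1 HEK293 cell line. Quantity: 15,000 cells per well. Schedule: cells plated overnight, dye loaded 0.5 h 37 °C, 0.5 h room temperature. Detection: Fluo-4 NW calcium-flux fluorescence, kinetic read. Read-out basis: peak-minus-minimum fluorescence over baseline, converted to B scores. Control set: positive and negative control wells on each plate.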
# MrgX1 PAM – allosterically activates human MrgX1 receptor signaling. 310,000 tested, 0.63% active. MrgX1-HEK293, Fluo-4 calcium flux, FDSS; active compounds read high. B-score at 10 µM. Q96LB2;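 active means plate-corrected calcium response at least 3 library SD above typical, normal starting fluorescence, not activating the receptor alone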;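 further: compound read alongside a low EC10 to EC30 dose of BAM8-22 agonist; peak minus trough fluorescence over baseline measured at the second addition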
# RGS4 block – human RGS4 inhibition; P49798; HEK293 M3R/RGS4 inducible, Fluo-4 calcium flux; active compounds read high; triggered by carbachol at its EC20; B-score at 10 µM; 310,000 tested, 0.45% active;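 active means B-score, a plate-corrected calcium signal, over three deviations above library mean, with baseline fluorescence within five deviations of library mean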;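 further: RGS4 expression induced by doxycycline in cells with stable M3 receptor; B-score is computed from the integrated fluorescence ratio over baseline after carbachol; higher B-score means a larger calcium signal and so more RGS4 inhibition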
# Target sequence (P49798 whole entry, looked up): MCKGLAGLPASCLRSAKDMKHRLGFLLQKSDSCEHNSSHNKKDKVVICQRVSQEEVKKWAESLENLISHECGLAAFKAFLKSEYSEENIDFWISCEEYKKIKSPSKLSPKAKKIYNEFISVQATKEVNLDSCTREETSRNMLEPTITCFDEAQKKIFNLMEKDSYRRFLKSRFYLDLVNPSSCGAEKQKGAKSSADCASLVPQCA
# RGS4 pot – RGS4 potentiation or activation; HEK293 M3R/inducible RGS4, carbachol calcium flux Fluo4; active compounds read low; 310,000 tested, 0.92% active; AID 463111; B-score at 10 µM;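 active means B-score of the integrated calcium signal more than 4 SD below the library mean, with starting fluorescence not abnormally high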;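 further: negative B-score means reduced calcium response which marks RGS4 activation or potentiation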
#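 System: HEK293 FlpIn-TREx cells, stable M3R, doxycycline-inducible RGS4. Timing: overnight RGS4 induction, 30 min dye load 37 °C, 20 min compound RT. Also added: carbachol, ECmax concentration. Measured by: Fluo4 fluorescence kinetic imaging of calcium. Evaluation: integrated calcium ratio converted to B score.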
# MrgX1 antagonist – human MrgX1 receptor antagonism, primary screen; Q96LB2; MRGX1-HEK293 calcium flux, Fluo-4, BAM8-22 antagonism; active compounds read low; B-score at 10 µM; 310,000 tested, 1.3% active;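 active means calcium-response B-score plate-corrected more than 3 library SD below zero, starting fluorescence within 5 deviations, no agonist response on first addition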;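 further: peak minus trough fluorescence over baseline after final BAM8-22 challenge near maximal dose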
# * marks the source's active call; other numbers are inactive results; i = inactive; · = not tested or not shown; ! = not confirmed by another sample.
SMILES,MrgX1 ag,MrgX1 PAM,RGS4 block,RGS4 pot,MrgX1 antagonist
COc1ccc(OC)c(Nc2cc(C(=O)NCCCN3CCOCC3)c3ccccc3n2)c1,i,i,i,i,-5.7*
C[C@H]1[C@H](NC(=O)C(=NOC(C)(C)C(=O)O)c2csc(N)n2)C(=O)N1S(=O)(=O)O,i,i,·,·,i
NC(=O)N1c2ccccc2C=Cc2ccccc21,i,i,i,i,i
CN1CCN(c2nc3c(c(=O)n(C)c(=O)n3C)n2Cc2cccc3ccccc23)CC1,i,i,i,i,i
O=C(CC1CCCCC1)NC1CCCC1,i,i,i,i,i
Cc1c(CCC(=O)N2CCC[C@H]2C(=O)O)c(=O)oc2c(C)c3oc4c(c3cc12)CCCC4,i,7.23*,i,i,i
COCC(C)NS(=O)(=O)c1ccc(NC(=O)c2ccccn2)cc1 (stereo unspecified),i,i,i,i,i
COc1ccc(C(=O)NCC(=O)N/N=C(\C)Cc2ccccc2)cc1,i,7.02*,i,i,i
COc1ccc(CCNC(=O)c2cc(C(=O)c3cc(C)ccc3O)cn(CCc3ccc(OC)cc3)c2=O)cc1,i,i,i,-8.73*,i
COc1ccc(CNC[C@@H](CCCCN(C)Cc2ccc(OC)cc2)N2C[C@H](c3ccccc3)N(CCc3ccc(Cl)c(Cl)c3)C(=O)C2=O)cc1,i,i,i,-8.17*,i
COCCCNC(=O)c1cc2c(=O)n3cc(C)ccc3nc2nc1NCC1CCCO1 (stereo unspecified),i,i,i,i,-7.55*
COc1cc2c(cc1OC)C1(C)N(CC2)C(C(C)=O)=NN1c1ccc(Cl)cc1 (stereo unspecified),i,i,i,i,i
COc1ccc(-c2csc3ncnc(N4CCN(S(=O)(=O)c5ccc(C)cc5)CC4)c23)cc1,i,i,i,-7.51*,i
Oc1ccc(CCNc2ncnc3ccc(Cl)cc23)cc1,i,i,i,i,-5.57*
Cc1nn(C)c(C(=O)NNC(=S)NCC(C)C)c1Cl,i,i,i,i,i
CCC(=O)NC1CCN(C(=S)NC)CC1,i,i,i,i,i
CCOC(=O)c1cc(C#N)c(Oc2cccc(C(F)(F)F)c2)nc1-c1ccccc1,i,i,i,-7.84*,i
CCOC(=O)c1ccccc1NC(=O)C1CSC2(C)CCC(=O)N12 (stereo unspecified),i,i,i,i,i
Cc1ccc(S(=O)(=O)c2c(C)nn(-c3ccccc3)c2OC(=O)c2ccc(Br)o2)cc1,i,i,·,·,i
CNC(=O)N(O)C1N(/N=C/c2cc(Br)ccc2O)C(=S)SC1(C)C (stereo unspecified),i,i,i,i,i
CCC(C)n1c(=S)[nH]c2c(sc3ccc([N+](=O)[O-])cc32)c1=O (stereo unspecified),i,9.21*,i,i,i
O=S1(=O)C=CC(Nc2ccccc2)C1 (stereo unspecified),i,i,i,i,i
CCN(CC)S(=O)(=O)c1cccc(NC(=O)CC2CCCC2)c1,i,i,i,i,i
CC#CCCc1nc2ccccc2c(=O)n1N,i,i,i,i,-5.99*
COc1ccc(-n2c(C)cc(C)c(C(C)=O)c2=S)cc1,i,i,i,i,i
SMILES,MrgX1 ag,MrgX1 PAM,RGS4 block,RGS4 pot,MrgX1 antagonist
CCN1C(=O)/C(=C/N2CCc3ccccc32)SC1=S,33.9*,i,i,i,i
Fc1cc2ncn(Cc3ccccc3)c2cc1F,i,i,i,i,i
COc1cc(OC)c(C(=O)Nc2ccncc2)cc1OC,i,i,i,i,i
CCN(CC)CCNC(=O)C(Oc1ccccc1)Oc1ccccc1,i,i,i,i,i
Oc1ccc(Cl)cc1C1=NNC(c2cccs2)C1 (stereo unspecified),i,i,i,i,-5.64*
COc1ccc(NC(=O)c2cc(S(=O)(=O)N3CCCCC3)c[nH]2)cc1,i,i,i,i,i
C=C1CC(C(=O)N/N=C/c2ccc(O)cc2)C1,i,i,i,i,-5.85*
COc1ccc(CNC2=CC(=O)CC(C)(C)C2)cc1,i,i,i,i,i
Cc1cccc(NC2=NC(=S)N(c3cccc(C(=O)O)c3)C23CCCCC3)c1,i,i,i,i,i
O=C(C1CCCN(Cc2ccc3c(c2)OCO3)C1)N1CCCC1 (stereo unspecified),i,i,i,i,i
CN1CCN(C(=O)CSc2nc(-c3cccs3)ccc2C#N)CC1,46.5*,i,i,i,i
O=[N+]([O-])c1cc([N+](=O)[O-])c(Oc2cccc(Cl)c2Cl)cc1NN1CCCCC1,i,i,i,-8.15*,i
COc1cccc(C(=O)N2CCN(CCCc3ccccc3)CC2)c1OC,i,i,·,·,i
CCC(=O)Oc1ccc(C2NC(=O)c3ccccc3O2)cc1OC (stereo unspecified),i,i,i,-7.59*,i
CCc1sc(N2C(=O)C3C4CCC(C4=C(C)C)C3C2=O)nc1-c1ccccc1 (stereo unspecified),i,i,i,-7.46*,i
COc1ccc(NC(=O)Nc2ccc3c(c2)CCC3)cc1,i,i,i,i,i
COc1cc(/C=C/C(=O)NC(=O)c2ccccc2O)ccc1O,i,12.4*,i,i,i
COc1ccc(NC(=O)N2CCN(c3nc(-c4cccc(OC)c4)cs3)CC2)cc1,i,i,i,-6.99*,i
COc1ccccc1/C=N/NC(=O)NC12CC3CC(CC(C3)C1)C2,i,i,i,i,i
CC1(C)Cc2nc(Cl)c(C(N)=O)cc2CO1,i,i,i,i,i
CCC1=NN(C(=O)c2ccc(Br)cc2)C(O)(c2ccccc2)C1 (stereo unspecified),29.6*,i,i,i,i
C=C1CCC2[C@](C)(CO)[C@H](O)CC[C@@]2(C)[C@@H]1C/C=C1\C(=O)OC[C@H]1O (stereo partly specified),i,i,i,i,i
CCOC(=O)c1ccc(NC(=S)NNC(=O)COC)cc1,i,i,i,i,-7.88*
CCOc1ccc(CSC(=N)N)cc1[N+](=O)[O-],45.6*,i,i,i,i
COc1cc(C(=O)N/N=C/c2ccc(OC(=O)c3cccc(C)c3)cc2)ccc1O,i,i,i,i,i
O=C(NCc1cccnc1)c1ccc(-c2ccccc2[N+](=O)[O-])o1,i,i,i,i,-5.89*
Nc1ccccc1C(=O)NNC(=O)C(=O)/C=C(\O)c1ccccc1,i,i,i,i,i
